Here are results for 167 variants from the RNAGym collection of RNA variant scans (doi:10.1126/science.aae0568).

This sample holds only a part of the variants without activity.

The labels stand for the following.
B1: tRNA (parent)
chain: GUUCCGUUGGCGUAAUGGUAACGCGUCUCCCUCCUAAGGAGAAGACUGCGGGUUCGAGUCCCGUACGGAACG

Variants of B1 are the subject of the series. Description: yeast fitness relative to wild type (ratio to wild type); higher = fitter; tRNA-Arg(CCU), competitive growth, 37 C, YPD. A digest of the protocol: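 Start and end populations of a pooled competition were compared by 100-nucleotide paired-end sequencing of gene amplicons. The Saccharomyces cerevisiae strains carried tRNA-Arg(CCU) gene variants at the native genomic locus, synthesised with a 3% per-site mutation rate at 69 sites, and competed in YPD at 37°C for 24 hours in six parallel replicates. Darwinian fitness relative to wild type was based on the change in genotype frequencies. Genotypes required ≥ 100 starting reads, and estimates < 0.5 were set to 0.5.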
As to C22G A40U U54A, the yeast fitness is ≤ 0.5.

Turning to C22A G23A C34U A57C C66U A69C, the yeast fitness came out at 0.548.

Turning to C22A G25C C62A, the yeast fitness came out at 0.559.

For the variant C22G A43U C46G, the yeast fitness was ≤ 0.5.

As for C22A U28A A40U C61A, the yeast fitness is ≤ 0.5.

As for C22A U47A A65G, the yeast fitness worked out at 0.573.

C22A U47A A65U: the yeast fitness is ≤ 0.5.

In the case of C22A C61U, the yeast fitness was 0.864.

Take C22A G41A G50A: the yeast fitness was ≤ 0.5.

Consider C22A G51C C60U, for which the yeast fitness was ≤ 0.5.

For the variant C22A G23A C33U C34G G67C A69C, the yeast fitness was ≤ 0.5.

As for C22G A36G, the yeast fitness amounted to 0.966.

With C22G A36U, the yeast fitness came to 0.66.

As to C22G A43U, the yeast fitness stood at 0.952.

As to C22A C46U C49G, the yeast fitness is 0.527.

Regarding C22A U54C, the yeast fitness worked out at 0.917.

As for C22A C29A C61U, the yeast fitness is ≤ 0.5.

As for C22A U28A G39C, the yeast fitness is ≤ 0.5.

Consider C22A U47A G48A A70G, for which the yeast fitness was ≤ 0.5.

Take C22G A36C U47A C66G: the yeast fitness was ≤ 0.5.

Regarding C22A G25A G48A C61G, the yeast fitness is ≤ 0.5.

As to C22A C46A, the yeast fitness was 0.83.

In the case of C22A G58A C60U, the yeast fitness is ≤ 0.5.

Consider C22A U53C C62U, for which the yeast fitness was ≤ 0.5.

On to C22G A37C, for which the yeast fitness came out at 0.721.

For C22A G48C, the yeast fitness was found to be 0.851.

As for C22A C29U A69U, the yeast fitness came out at 0.592.

C22G A43G A70U: the yeast fitness came out at 0.683.

In the case of C22A U26A C29G C34G A65G A69C, the yeast fitness is ≤ 0.5.

As for C22A C31G U35A, the yeast fitness came out at 0.558.

As to C22A C34A G56C G58A C61A, the yeast fitness came to 0.597.

With C22A C31G C46A C49U, the yeast fitness is ≤ 0.5.

For C22A C27U A43G C46G C49U A69C, the yeast fitness is ≤ 0.5.

In the case of C22G A43U U64C, the yeast fitness worked out at 0.611.

Regarding C22A C33G A37G, the yeast fitness was ≤ 0.5.

In the case of C22A C29U G56A C60G, the yeast fitness was ≤ 0.5.

As for C22A C27A, the yeast fitness was 0.718.

Consider C22A U47C, for which the yeast fitness stood at 0.882.

For C22A U28G G58C U64C, the yeast fitness was ≤ 0.5.

On to C22G A43C A45U G52A, for which the yeast fitness is ≤ 0.5.

C22A C27G A65U: the yeast fitness was ≤ 0.5.

As to C22A U28G C49A C61A, the yeast fitness is ≤ 0.5.

As for C22A C29G C62A A69U, the yeast fitness was ≤ 0.5.

Consider C22A C33A A36U, for which the yeast fitness was ≤ 0.5.

Take C22A U35A A37G G58A: the yeast fitness was ≤ 0.5.

For the variant C22A C24G G67C G68A, the yeast fitness is ≤ 0.5.

C22A C31G G38C A43G: the yeast fitness was ≤ 0.5.

For C22A C29U C49U, the yeast fitness is 0.622.

In the case of C22A C33A C60A, the yeast fitness turned out to be 0.642.

Turning to C22A G52C, the yeast fitness worked out at 0.665.

Regarding C22A G52A, the yeast fitness stood at 0.637.

Regarding C22A U28G C31G A42U G58C, the yeast fitness was ≤ 0.5.

Consider C22G A42G C49U, for which the yeast fitness is 0.712.

As to C22A C66A G67A, the yeast fitness was ≤ 0.5.

For C22A U26A U54C C61A, the yeast fitness is 0.612.

For the variant C22A C62U, the yeast fitness stood at 0.935.

On to C22A U47A C55A, for which the yeast fitness was ≤ 0.5.

As to C22A G25C, the yeast fitness worked out at 1.05.

C22A C33G: the yeast fitness was 0.701.

Consider C22A C33A, for which the yeast fitness came out at 0.718.

Take C22A U28G: the yeast fitness turned out to be 0.625.

As to C22A U28C, the yeast fitness was found to be 0.852.

Consider C22A G23C C34U A36G A40U, for which the yeast fitness came to 0.548.

C22G A37C U54C: the yeast fitness was ≤ 0.5.

C22A U35A A70U: the yeast fitness is ≤ 0.5.

In the case of C22G A36C C55U C60A C62G A69U, the yeast fitness was 0.563.

Take C22G A40C A43U: the yeast fitness is ≤ 0.5.

In the case of C22A C31A, the yeast fitness was 0.789.

For C22A G41C U53C, the yeast fitness amounted to 0.656.

C22A G25A C27U A43C G44A: the yeast fitness was ≤ 0.5.

On to C22A C24U U28A A37G, for which the yeast fitness was ≤ 0.5.

With C22A U35G C66G A69U, the yeast fitness is ≤ 0.5.

In the case of C22A U47A G56A C60U, the yeast fitness was ≤ 0.5.

C22A G23C C30U C66G: the yeast fitness was ≤ 0.5.

Regarding C22G A43U C62U, the yeast fitness is 0.56.

As to C22G A43C A70U, the yeast fitness was 0.593.

With C22A U26C U47C A57G C66A, the yeast fitness amounted to 0.565.

As to C22A U47C C61G, the yeast fitness is ≤ 0.5.

Take C22A G67A: the yeast fitness is 0.888.

With C22A G67C, the yeast fitness was found to be 0.701.

Regarding C22A U26A C29G G50C, the yeast fitness is ≤ 0.5.

As to C22G A42U G50U, the yeast fitness is 0.523.

For the variant C22A C33A A36U U53A U54A, the yeast fitness is 0.551.

For the variant C22G A42G U59A G68C, the yeast fitness is ≤ 0.5.

Take C22A G51C: the yeast fitness was found to be 0.719.

Consider C22A C66U, for which the yeast fitness was determined as 0.982.

C22A C27U A57U: the yeast fitness is ≤ 0.5.

As for C22A U32G A37U, the yeast fitness was ≤ 0.5.

As for C22A C30A C31U G68C, the yeast fitness is ≤ 0.5.

On to C22A C27G G68U, for which the yeast fitness was ≤ 0.5.

For the variant C22A U47A G48A, the yeast fitness was 0.505.

For the variant C22A G23C C34U A36G A40U G63A, the yeast fitness was ≤ 0.5.

For the variant C22A C29U C33G C46U C62U, the yeast fitness is ≤ 0.5.

With C22G A36C C61U, the yeast fitness is ≤ 0.5.

C22A G23A C33U A42U: the yeast fitness was ≤ 0.5.

On to C22A G39C A43U U53C, for which the yeast fitness amounted to 0.723.

As for C22A C30G, the yeast fitness was determined as 0.636.

Regarding C22A C30U, the yeast fitness was found to be 0.647.

Turning to C22G A36C A37C, the yeast fitness is ≤ 0.5.

For the variant C22A C24U C30U C31G C66U, the yeast fitness was determined as 0.615.

Consider C22A G48A C49U G50A G51C A70C, for which the yeast fitness is ≤ 0.5.

In the case of C22A U28G C31G A42U, the yeast fitness was ≤ 0.5.

As for C22A C29G, the yeast fitness is 0.55.

Regarding C22A U26C, the yeast fitness was found to be 0.848.

C22G A43U U54C C62U: the yeast fitness was ≤ 0.5.

For C22G A42C C62U, the yeast fitness stood at 0.52.

For C22A U28A U53G, the yeast fitness was ≤ 0.5.

For the variant C22A C30A C33U C61G C62U, the yeast fitness is ≤ 0.5.

As for C22A C24G A43U C62A, the yeast fitness is ≤ 0.5.

On to C22A C31U G68C, for which the yeast fitness was determined as 0.561.

As to C22A U28A U47G, the yeast fitness is ≤ 0.5.

For C22A G25C G63A, the yeast fitness turned out to be 0.622.

Turning to C22A C24G C60G C66G, the yeast fitness was 0.542.

As to C22G A36C U47A A69C, the yeast fitness was ≤ 0.5.

Consider C22A C33G A43C U64C, for which the yeast fitness is 0.534.

For the variant C22G A42U C62A, the yeast fitness is ≤ 0.5.

For the variant C22A G23A C33U C34G C55U, the yeast fitness was ≤ 0.5.

Regarding C22A C27A A36U G39C, the yeast fitness was ≤ 0.5.

As for C22A G23A C33U C34G G51A, the yeast fitness is ≤ 0.5.

With C22A C29G G38C A65U, the yeast fitness is ≤ 0.5.

As to C22A G25C A40C, the yeast fitness was found to be 0.59.

On to C22A C33A A36U G48A C62G, for which the yeast fitness stood at 0.524.

Regarding C22A G25A A69U, the yeast fitness was 0.793.

For the variant C22G A40G A70U, the yeast fitness is 0.609.

C22A C29A C66A: the yeast fitness worked out at 0.513.

With C22A C55U A65U, the yeast fitness is ≤ 0.5.

Take C22A C29G C34G A42C C62G: the yeast fitness is ≤ 0.5.

Turning to C22A C33G A43C C55A C62U, the yeast fitness is ≤ 0.5.

For C22A U28G U35A, the yeast fitness turned out to be 0.571.

As for C22A U47C C55G, the yeast fitness was 0.536.

On to C22G A42G, for which the yeast fitness is 0.716.

Consider C22G A42U, for which the yeast fitness was 0.699.

As for C22G A43C U53C C55G, the yeast fitness was ≤ 0.5.

For C22G A36C A40G G58C C60A, the yeast fitness was ≤ 0.5.

As for C22G A40U A43U C61U, the yeast fitness was ≤ 0.5.

For the variant C22G A36G A37C C46A C49G U64G, the yeast fitness is ≤ 0.5.

As for C22A G23C G67U, the yeast fitness is ≤ 0.5.

For the variant C22A G23A C33U C34G C60A, the yeast fitness is ≤ 0.5.

As for C22A C46G A70C, the yeast fitness amounted to 0.57.

Turning to C22A C24G G52A G67C G68A, the yeast fitness is ≤ 0.5.

Turning to C22A C30A U54C C55G, the yeast fitness was ≤ 0.5.

In the case of C22A C24G U53C, the yeast fitness is ≤ 0.5.

Consider C22G A42C C60G, for which the yeast fitness is ≤ 0.5.

For the variant C22A C34G A37C, the yeast fitness was ≤ 0.5.

With C22A G25A C31G G48C, the yeast fitness was ≤ 0.5.

As for C22A C62U A65C, the yeast fitness turned out to be 0.663.

With C22A C29U C66G, the yeast fitness is ≤ 0.5.

For the variant C22G A37G C60A A70G, the yeast fitness is 0.501.

As to C22A G23C U32G C66G, the yeast fitness is ≤ 0.5.

For the variant C22G A43U A69C, the yeast fitness was 0.656.

In the case of C22A G25A G68A, the yeast fitness is 0.676.

C22A C34G: the yeast fitness is 0.686.

As for C22A C34U, the yeast fitness is 0.761.

For C22A C33G A43C A69C, the yeast fitness is ≤ 0.5.

Consider C22A C33G C60A C66G, for which the yeast fitness is ≤ 0.5.

As to C22A U28A C30A, the yeast fitness was 0.72.

C22A U28C C30U G44A: the yeast fitness is ≤ 0.5.

With C22G A37C A45U G67A, the yeast fitness was 0.581.

As to C22A C33A A37U, the yeast fitness is ≤ 0.5.

C22A C34U U35G C61U: the yeast fitness is ≤ 0.5.

Take C22A C49G: the yeast fitness was determined as 0.646.

With C22A C49A, the yeast fitness worked out at 0.669.

For the variant C22A C49U, the yeast fitness is 1.13.

With C22G A42C A65U G67A, the yeast fitness was ≤ 0.5.

C22G A42G G48C A65U: the yeast fitness is ≤ 0.5.

With C22A C30U C34G A70U, the yeast fitness was ≤ 0.5.

Regarding C22A C31U A45G, the yeast fitness amounted to 0.667.
